Data reported in ChEMBL document CHEMBL1138736, “Imidazoquinoxaline Src-family kinase p56Lck inhibitors: SAR, QSAR, and the discovery of (S)-N-(2-chloro-6-methylphenyl)-2-(3-methyl-1-piperazinyl)imidazo- [1,5-a]pyrido[3,2-e]pyrazin-6-amine (BMS-279700) as a potent and orally active inhibitor with excellent in vivo antiinflammatory activity” (J Med Chem, 2004).
Values joined by “and” are separate entries in the source; they are usually repeats but may differ in a detail not shown here. Equal values may be shown once.

What was measured:
[1] = Inhibition of recombinant p56 Lck tyrosine kinase expressed in insect cells
Method in brief: (§1)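 His-tagged recombinant Lck made in insect cells by baculovirus and purified on nickel affinity resin. Kinase buffer is 20 mM MOPS pH 7 with 10 mM MgCl2, and the test compound is present. It is stopped after 10 min with TCA/pyrophosphate then BSA. Enolase is precipitated at 4 °C, filtered and counted by scintillation.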

[2] = Inhibition of Human PBL (T cell) proliferation; type: functional
Method in brief: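 Normal human peripheral blood T cells are added with test compound and anti-CD28 (E.3) antibody to wells precoated with anti-CD3 mAb (G19-4). After 3 days [3H]-thymidine is added, and after further incubation the cells are harvested and incorporation is counted by scintillation.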

[3] = Inhibition of Platelet-derived growth factor receptor
[4] = Binding affinity for recombinant Lck/Yes-related tyrosine kinase expressed in insect cells
[5] = target: Tyrosine-protein kinase SYK (Homo sapiens, UniProt P43405); assay: Inhibition of Syk protein tyrosine kinase
[6] = target: Tyrosine-protein kinase Fyn (Homo sapiens, UniProt P06241); assay: Inhibition of Fyn protein kinase
Sequence of Tyrosine-protein kinase Fyn (P06241 whole entry): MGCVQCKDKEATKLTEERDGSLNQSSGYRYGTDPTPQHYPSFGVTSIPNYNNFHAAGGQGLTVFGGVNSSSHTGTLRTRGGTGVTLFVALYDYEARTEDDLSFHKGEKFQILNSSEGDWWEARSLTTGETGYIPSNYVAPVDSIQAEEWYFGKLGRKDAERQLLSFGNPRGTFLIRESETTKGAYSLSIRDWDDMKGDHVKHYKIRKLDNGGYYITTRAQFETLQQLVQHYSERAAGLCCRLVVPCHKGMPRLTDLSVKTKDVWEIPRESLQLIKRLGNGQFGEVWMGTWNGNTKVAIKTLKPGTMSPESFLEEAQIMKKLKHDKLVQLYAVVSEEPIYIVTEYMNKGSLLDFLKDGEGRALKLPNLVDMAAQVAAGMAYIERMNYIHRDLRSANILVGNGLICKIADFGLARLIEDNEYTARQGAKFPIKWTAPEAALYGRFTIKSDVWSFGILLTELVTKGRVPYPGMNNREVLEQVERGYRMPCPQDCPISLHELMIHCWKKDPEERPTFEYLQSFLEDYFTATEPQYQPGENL

[7] = target: T1, Inhibitor of nuclear factor kappa-B kinase subunit alpha (Homo sapiens, UniProt O15111); assay: Inhibition of I kappa-B kinase alpha
T1 sequence (O15111 whole entry): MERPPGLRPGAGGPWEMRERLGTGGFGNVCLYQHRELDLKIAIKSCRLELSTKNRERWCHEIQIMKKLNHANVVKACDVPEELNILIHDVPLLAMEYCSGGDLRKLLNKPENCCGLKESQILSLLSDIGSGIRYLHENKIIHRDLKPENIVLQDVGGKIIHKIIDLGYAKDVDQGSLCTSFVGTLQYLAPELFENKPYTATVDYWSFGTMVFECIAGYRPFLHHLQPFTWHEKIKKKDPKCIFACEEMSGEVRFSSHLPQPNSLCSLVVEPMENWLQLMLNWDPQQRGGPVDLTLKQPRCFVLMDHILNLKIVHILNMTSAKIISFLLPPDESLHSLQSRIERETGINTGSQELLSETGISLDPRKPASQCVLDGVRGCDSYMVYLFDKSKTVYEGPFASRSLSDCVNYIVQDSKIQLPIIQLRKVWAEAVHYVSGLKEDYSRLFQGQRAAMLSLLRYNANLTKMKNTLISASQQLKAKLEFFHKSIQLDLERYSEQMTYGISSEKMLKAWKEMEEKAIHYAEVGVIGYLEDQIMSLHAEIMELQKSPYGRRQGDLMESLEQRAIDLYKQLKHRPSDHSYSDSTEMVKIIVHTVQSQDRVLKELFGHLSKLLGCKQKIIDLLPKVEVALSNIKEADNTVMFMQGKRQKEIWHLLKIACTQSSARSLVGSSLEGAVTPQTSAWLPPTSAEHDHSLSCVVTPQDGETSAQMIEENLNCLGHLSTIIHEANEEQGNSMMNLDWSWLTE

[8] = target: Tyrosine-protein kinase Fgr (Homo sapiens, UniProt P09769); assay: Inhibition of Fgr protein kinase
Sequence of Tyrosine-protein kinase Fgr (P09769 whole entry): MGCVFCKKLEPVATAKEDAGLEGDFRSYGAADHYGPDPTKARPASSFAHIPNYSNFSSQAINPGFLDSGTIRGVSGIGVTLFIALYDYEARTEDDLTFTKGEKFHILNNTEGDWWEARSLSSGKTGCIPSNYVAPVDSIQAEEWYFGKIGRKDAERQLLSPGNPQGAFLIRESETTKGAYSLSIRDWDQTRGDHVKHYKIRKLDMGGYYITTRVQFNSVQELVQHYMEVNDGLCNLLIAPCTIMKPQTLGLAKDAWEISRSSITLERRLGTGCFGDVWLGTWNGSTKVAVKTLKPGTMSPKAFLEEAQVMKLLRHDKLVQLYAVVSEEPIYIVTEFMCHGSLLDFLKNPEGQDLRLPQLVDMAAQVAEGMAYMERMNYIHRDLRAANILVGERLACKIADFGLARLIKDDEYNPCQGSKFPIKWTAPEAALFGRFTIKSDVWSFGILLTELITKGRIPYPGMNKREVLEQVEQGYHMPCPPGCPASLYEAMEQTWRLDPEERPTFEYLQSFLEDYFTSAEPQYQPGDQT

[9] = Inhibition of p56 Lck tyrosine kinase; method in brief: as §1
[10] = Inhibition of Blk kinase
[11] = target: Tyrosine-protein kinase HCK (Homo sapiens, UniProt P08631); assay: Inhibition of Hck kinase
Sequence of Tyrosine-protein kinase HCK (P08631 whole entry): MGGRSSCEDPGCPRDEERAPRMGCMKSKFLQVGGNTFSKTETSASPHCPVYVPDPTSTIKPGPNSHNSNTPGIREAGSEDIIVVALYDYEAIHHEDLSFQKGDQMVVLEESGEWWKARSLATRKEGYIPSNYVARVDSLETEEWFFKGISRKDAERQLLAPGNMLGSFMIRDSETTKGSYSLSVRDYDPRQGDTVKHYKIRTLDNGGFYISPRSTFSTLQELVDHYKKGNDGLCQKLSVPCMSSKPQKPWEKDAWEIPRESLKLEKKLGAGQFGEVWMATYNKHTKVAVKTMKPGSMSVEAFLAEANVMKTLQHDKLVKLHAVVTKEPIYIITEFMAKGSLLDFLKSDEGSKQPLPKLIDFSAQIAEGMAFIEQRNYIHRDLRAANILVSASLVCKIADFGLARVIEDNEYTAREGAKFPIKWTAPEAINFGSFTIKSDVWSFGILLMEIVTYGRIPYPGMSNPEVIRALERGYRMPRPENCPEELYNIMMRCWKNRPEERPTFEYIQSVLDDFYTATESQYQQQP

[12] = target: Tyrosine-protein kinase Lyn (Homo sapiens, UniProt P07948); assay: Inhibition of Lyn kinase
Sequence of Tyrosine-protein kinase Lyn (P07948 whole entry): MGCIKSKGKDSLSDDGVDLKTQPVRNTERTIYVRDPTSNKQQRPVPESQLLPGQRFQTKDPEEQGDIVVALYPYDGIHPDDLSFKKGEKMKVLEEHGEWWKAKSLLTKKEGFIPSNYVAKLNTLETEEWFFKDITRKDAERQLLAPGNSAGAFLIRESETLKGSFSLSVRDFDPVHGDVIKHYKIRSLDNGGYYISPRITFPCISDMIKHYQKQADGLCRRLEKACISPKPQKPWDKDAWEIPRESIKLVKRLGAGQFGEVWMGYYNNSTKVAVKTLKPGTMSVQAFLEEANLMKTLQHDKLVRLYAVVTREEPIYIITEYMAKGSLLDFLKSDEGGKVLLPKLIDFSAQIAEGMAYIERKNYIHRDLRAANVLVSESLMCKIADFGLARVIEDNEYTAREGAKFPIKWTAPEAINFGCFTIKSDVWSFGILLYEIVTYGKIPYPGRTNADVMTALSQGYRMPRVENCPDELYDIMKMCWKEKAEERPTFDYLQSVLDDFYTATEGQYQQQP

Protein kinase C (PKC) = assay: Inhibition of PKC kinase; type: protein assay
[13] = target: Tyrosine-protein kinase Yes (Homo sapiens, UniProt P07947); assay: Inhibition of Yes kinase
Sequence of Tyrosine-protein kinase Yes (P07947 whole entry): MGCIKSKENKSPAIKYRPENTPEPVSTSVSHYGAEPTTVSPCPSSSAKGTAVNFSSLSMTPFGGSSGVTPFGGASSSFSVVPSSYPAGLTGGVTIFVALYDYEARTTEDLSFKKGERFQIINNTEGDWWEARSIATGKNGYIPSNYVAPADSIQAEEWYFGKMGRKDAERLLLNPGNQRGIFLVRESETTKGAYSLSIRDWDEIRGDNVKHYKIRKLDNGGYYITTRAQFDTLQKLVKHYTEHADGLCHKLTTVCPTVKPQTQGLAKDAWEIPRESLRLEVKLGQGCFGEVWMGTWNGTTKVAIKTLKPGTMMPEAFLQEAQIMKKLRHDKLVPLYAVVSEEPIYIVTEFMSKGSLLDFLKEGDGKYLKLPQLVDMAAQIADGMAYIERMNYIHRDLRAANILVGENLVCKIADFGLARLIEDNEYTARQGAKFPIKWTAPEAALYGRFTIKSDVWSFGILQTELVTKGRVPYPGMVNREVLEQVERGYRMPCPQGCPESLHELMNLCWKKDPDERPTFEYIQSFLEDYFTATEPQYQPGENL

MAP kinase p38 = MAP kinase p38 (Homo sapiens, UniProt O15264+Q15759+Q16539+P53778); assay: Inhibition of p38 MAP-kinase; type: protein assay
[14] = target: T2, Tyrosine-protein kinase ZAP-70 (Homo sapiens, UniProt P43403); assay: Inhibition of Zeta-chain (TCR) associated protein kinase 70 kDa (ZAP-70)
T2 sequence (P43403 whole entry): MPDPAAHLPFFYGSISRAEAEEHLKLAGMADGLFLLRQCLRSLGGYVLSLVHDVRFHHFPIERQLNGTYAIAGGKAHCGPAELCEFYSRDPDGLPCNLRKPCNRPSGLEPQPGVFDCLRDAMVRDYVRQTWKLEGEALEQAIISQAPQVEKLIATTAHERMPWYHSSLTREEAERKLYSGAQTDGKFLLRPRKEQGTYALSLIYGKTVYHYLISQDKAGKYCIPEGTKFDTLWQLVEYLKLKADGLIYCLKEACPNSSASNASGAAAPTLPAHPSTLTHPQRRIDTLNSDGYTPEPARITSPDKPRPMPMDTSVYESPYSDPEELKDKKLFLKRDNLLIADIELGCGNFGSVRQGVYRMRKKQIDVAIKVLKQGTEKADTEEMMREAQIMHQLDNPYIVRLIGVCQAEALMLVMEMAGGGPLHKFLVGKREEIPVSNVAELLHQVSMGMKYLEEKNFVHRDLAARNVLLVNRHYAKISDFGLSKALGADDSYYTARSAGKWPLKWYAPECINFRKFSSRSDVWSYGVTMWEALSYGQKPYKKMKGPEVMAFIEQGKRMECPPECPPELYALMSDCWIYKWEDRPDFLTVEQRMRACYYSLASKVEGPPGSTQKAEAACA

[15] = Inhibition of Protein kinase A
[16] = target: T3, Inhibitor of nuclear factor kappa-B kinase subunit beta (Homo sapiens, UniProt O14920); assay: Inhibition of I-kappa-B-kinase beta
T3 sequence (O14920 whole entry): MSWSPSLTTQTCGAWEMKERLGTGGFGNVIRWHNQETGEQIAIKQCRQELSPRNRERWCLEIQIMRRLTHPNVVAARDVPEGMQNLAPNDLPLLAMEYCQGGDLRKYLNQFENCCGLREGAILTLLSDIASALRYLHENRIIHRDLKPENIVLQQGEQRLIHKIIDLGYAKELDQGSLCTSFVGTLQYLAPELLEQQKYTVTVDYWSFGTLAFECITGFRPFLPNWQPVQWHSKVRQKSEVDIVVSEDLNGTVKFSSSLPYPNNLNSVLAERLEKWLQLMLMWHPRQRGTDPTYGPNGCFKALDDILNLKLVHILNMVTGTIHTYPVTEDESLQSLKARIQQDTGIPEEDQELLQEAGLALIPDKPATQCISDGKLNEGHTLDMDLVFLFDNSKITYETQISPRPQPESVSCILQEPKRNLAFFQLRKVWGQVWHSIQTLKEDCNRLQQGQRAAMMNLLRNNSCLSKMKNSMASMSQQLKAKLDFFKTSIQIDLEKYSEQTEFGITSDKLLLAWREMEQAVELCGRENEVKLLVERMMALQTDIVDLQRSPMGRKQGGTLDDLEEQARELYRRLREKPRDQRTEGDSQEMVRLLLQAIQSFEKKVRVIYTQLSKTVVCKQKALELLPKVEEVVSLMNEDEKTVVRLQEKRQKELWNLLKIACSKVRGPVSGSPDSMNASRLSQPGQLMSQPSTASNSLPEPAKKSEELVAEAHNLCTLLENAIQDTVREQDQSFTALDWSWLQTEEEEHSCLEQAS

[17] = target: Receptor tyrosine-protein kinase erbB-2 (Homo sapiens, UniProt P04626); assay: Inhibition of HER2 kinase
Sequence of Receptor tyrosine-protein kinase erbB-2 (P04626 whole entry): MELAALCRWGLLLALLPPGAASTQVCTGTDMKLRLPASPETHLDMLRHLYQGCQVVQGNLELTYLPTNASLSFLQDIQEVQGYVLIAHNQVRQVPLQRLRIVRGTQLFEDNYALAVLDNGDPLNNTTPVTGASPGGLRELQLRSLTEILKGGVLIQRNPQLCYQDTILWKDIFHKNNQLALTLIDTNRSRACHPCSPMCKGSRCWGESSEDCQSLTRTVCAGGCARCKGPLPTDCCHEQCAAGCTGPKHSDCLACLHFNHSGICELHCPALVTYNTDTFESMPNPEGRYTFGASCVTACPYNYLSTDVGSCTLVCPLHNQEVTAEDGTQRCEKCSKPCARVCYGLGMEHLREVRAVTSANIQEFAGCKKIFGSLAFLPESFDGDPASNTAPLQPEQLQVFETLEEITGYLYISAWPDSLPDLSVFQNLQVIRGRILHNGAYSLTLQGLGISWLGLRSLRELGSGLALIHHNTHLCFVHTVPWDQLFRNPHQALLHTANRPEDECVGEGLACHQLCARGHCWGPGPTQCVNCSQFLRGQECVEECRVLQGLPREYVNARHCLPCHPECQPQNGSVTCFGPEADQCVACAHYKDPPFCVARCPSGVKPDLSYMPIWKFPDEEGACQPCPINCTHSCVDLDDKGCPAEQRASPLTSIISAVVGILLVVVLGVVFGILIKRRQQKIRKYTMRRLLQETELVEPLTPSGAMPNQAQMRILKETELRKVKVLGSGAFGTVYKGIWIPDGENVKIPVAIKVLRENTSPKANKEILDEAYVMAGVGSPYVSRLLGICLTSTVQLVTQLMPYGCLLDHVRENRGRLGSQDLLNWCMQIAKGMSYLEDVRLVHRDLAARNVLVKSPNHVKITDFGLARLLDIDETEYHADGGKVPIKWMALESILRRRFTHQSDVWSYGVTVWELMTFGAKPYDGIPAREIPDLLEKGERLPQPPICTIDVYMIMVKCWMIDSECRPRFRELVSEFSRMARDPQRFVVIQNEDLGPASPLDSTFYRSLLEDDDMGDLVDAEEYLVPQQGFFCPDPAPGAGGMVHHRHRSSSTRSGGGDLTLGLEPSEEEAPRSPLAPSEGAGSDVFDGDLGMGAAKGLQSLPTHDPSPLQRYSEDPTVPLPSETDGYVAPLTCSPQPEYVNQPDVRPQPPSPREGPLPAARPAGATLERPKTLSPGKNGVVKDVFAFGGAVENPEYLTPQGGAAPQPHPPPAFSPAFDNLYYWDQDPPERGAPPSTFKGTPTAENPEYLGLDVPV

[18] = Binding affinity for recombinant p56 Lck tyrosine kinase expressed in insect cells; method in brief: as §1

Structure (SMILES) | IC50 [1] | IC50 ([2]; Homo sapiens) | also measured
Cc1cccc(Cl)c1Nc1nc2cc(N3CCNCC3)ncc2n2cncc12 | 0.163 µM |  | 
Cc1cccc(Cl)c1Nc1nc2ccc(N3CC[C@@H](O)C3)nc2n2cncc12 | 0.008 µM | 0.73 µM | 
COc1cc2nc(Nc3c(C)cccc3Cl)c3cncn3c2cc1OC |  | 0.67 µM | 
Cc1cccc(Cl)c1Nc1nc2ccc(N3CCN[C@@H](C)C3)nc2n2cncc12 |  |  | IC50 [3]: > 1 µM; Kd [4]: 0.00017 µM; Ki [4]: 0.00055 µM; IC50 [5]: > 10 µM; IC50 [6]: 0.005 µM; IC50 [7]: > 10 µM; IC50 [8]: 0.0028 µM; IC50 [9]: 0.004 µM; IC50 [10]: 0.027 µM; IC50 [11]: 0.023 µM; IC50 [12]: 0.0005 µM; IC50 (Protein kinase C (PKC)): > 10 µM; IC50 [13]: 0.0047 µM; IC50 (MAP kinase p38): 0.38 µM; IC50 [14]: > 1 µM; IC50 [15]: > 10 µM; IC50 [2]: 0.273 µM and > 0.1 µM; IC50 [16]: > 10 µM; IC50 [17]: > 1 µM
CC1=NN(C)C2C1N=C(Nc1c(C)cccc1Cl)c1cnc(C)n12 (stereo unspecified) | > 0.78 µM |  | 
Cc1cccc(Cl)c1Nc1nc2ccc(N3CCN(CCO)CC3)nc2n2cncc12 | 0.009 µM | 0.24 µM | 
Cc1cccc(Cl)c1Nc1nc2cc(N(C)CCN3CCOCC3)ncc2n2cncc12 | 0.103 µM |  | 
Cc1cccc(Cl)c1Nc1nc2ccc(N3CCCNCC3)nc2n2cncc12 | 0.006 µM | 0.54 µM | 
Cc1cccc(Cl)c1Nc1nc2ccc(N3CC[C@H](N)C3)nc2n2cncc12 | 0.006 µM | 0.37 µM | 
Cc1cccc(Cl)c1Nc1nc2ccc(NCCO)nc2n2cncc12 | 0.003 µM | 0.49 µM | 
Cc1cccc(Cl)c1Nc1nc2ccc(N(C)CCN(C)C)nc2n2cncc12 | 0.071 µM |  | 
Cc1cccc(Cl)c1Nc1nc2ccc(N3CC[C@H](O)C3)nc2n2cncc12 | 0.004 µM | 0.34 µM | 
Cc1cccc(Cl)c1Nc1nc2ccccc2n2cncc12 | 0.009 µM | 5 µM | 
Cc1cccc(Cl)c1Nc1nc2ccc(Cl)nc2n2cncc12 | 0.025 µM |  | 
Cc1cccc(C)c1Nc1nc2ccc(N3CCNCC3)nc2n2cncc12 | 0.001 µM | 0.23 µM | 
Cc1cccc(Cl)c1Nc1nc2ccc(N3CCN(CCN(C)C)CC3)nc2n2cncc12 | 0.002 µM | 0.25 µM | 
Cc1cccc(Cl)c1Nc1nc2ccc(N3CC[C@@H](N)C3)nc2n2cncc12 | 0.007 µM | 0.31 µM | 
Cc1cccc(Cl)c1Nc1nc2ccc(N(C)C[C@H](O)CO)nc2n2cncc12 | 0.013 µM | 0.63 µM | 
Cc1cccc(Cl)c1Nc1nc2ccc(N3CCOCC3)nc2n2cncc12 | 0.001 µM | 1.9 µM | 
COc1ncc2c(n1)nc(Nc1c(C)cccc1Cl)c1cncn12 | > 0.78 µM |  | 
Cc1cccc(Cl)c1Nc1nc2ccc(N(C)CCO)nc2n2cncc12 | 0.003 µM | 0.62 µM | 
Cc1cccc(Cl)c1Nc1nc2ccc(N3CCN[C@H](C)C3)nc2n2cncc12 | 0.002 µM | 0.24 µM | 
Cc1cccc(Cl)c1Nc1nc2ccc(N3CCN(C)CC3)nc2n2cncc12 | 0.001 µM | 0.4 µM | 

Structure (SMILES) | IC50 [1] | IC50 ([2]; Homo sapiens) | also measured
Cc1cccc(Cl)c1Nc1nc2ncccc2n2cncc12 | 0.09 µM |  | 
Cc1cccc(Cl)c1Nc1nc2cccnc2n2cncc12 | 0.03 µM |  | 
Cc1cccc(Cl)c1Nc1nc2ccc(N(C)C[C@@H](O)CO)nc2n2cncc12 | 0.007 µM | 0.3 µM | 
Cc1cccc(Cl)c1Nc1nc2ccc(N3C[C@@H](O)[C@H](O)C3)nc2n2cncc12 | 0.005 µM | 0.44 µM | 
Cc1cccc(Cl)c1Nc1nc2ccc(N3C[C@@H](C)N[C@@H](C)C3)nc2n2cncc12 | 0.002 µM | 0.4 µM | 
COc1ccc2c(c1)nc(Nc1c(C)cccc1Cl)c1cncn12 |  | 2.6 µM | 
Cc1cccc(Cl)c1NC1=NC2N=CN(C)C2n2c1cnc2C (stereo unspecified) | > 0.78 µM |  | 
Cc1cccc(Cl)c1Nc1nc2ccc(N(C)C)nc2n2cncc12 | 0.001 µM | 1.2 µM | Log IC50 [18]: 3 µM
Cc1cccc(Cl)c1Nc1nc2ccc(N3CCN[C@@H](CO)C3)nc2n2cncc12 | 0.005 µM | 0.27 µM | 
Cc1cccc(Cl)c1Nc1nc2ccc(N3CCN[C@H](CO)C3)nc2n2cncc12 | 0.003 µM | 0.18 µM | 
Cc1cccc(Cl)c1Nc1nc2ccc(N(CCO)CCO)nc2n2cncc12 | 0.004 µM | 0.62 µM | 
Cc1cccc(Cl)c1Nc1nc2cnccc2n2cncc12 | 0.077 µM |  | 
Cc1cccc(Cl)c1Nc1nc2cc(N(C)CCN(C)C)ncc2n2cncc12 | 0.24 µM |  | 
COc1ccc2nc(Nc3c(C)cccc3Cl)c3cncn3c2n1 | 0.019 µM | 1.8 µM | 
CCN(CC)c1ccc2nc(Nc3c(C)cccc3Cl)c3cncn3c2n1 | 0.002 µM | 2.1 µM | 
Cc1cccc(Cl)c1Nc1nc2ccc(N3C[C@H](O)[C@@H](O)C3)nc2n2cncc12 | 0.013 µM | > 2 µM | 
Brc1ccccc1Nc1nc2ccccc2n2cncc12 |  | 17 µM | 
COc1cc2c(cc1NCCN(C)C)nc(Nc1c(C)cccc1Cl)c1cncn12 |  | 0.194 µM | 
Cc1cccc(C)c1Nc1nc2ncccc2n2cncc12 | 0.15 µM |  | 
Cc1cccc(Cl)c1Nc1nc2ccc(N3CCCCC3)nc2n2cncc12 | 0.007 µM |  | 
Cc1cccc(Cl)c1Nc1nc2ccc(-n3ccnc3)nc2n2cncc12 | 0.005 µM | 0.47 µM | 
Cc1cccc(Cl)c1Nc1nc2cnc(N3C[C@@H](C)N[C@@H](C)C3)cc2n2cncc12 | 0.029 µM |  | 
Cc1cccc(Cl)c1Nc1nc2ccncc2n2cncc12 | 1.4 µM |  | 
